Series [1] is described as follows: Half life in human liver microsomes. Format: ADME, microsome. The essentials:
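Compounds were incubated with human liver microsomes. Half-life = ln(2)/slope, where the slope is ln(% detected) plotted against time, using the mean of at least 3 independent experiments.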
A general note: Microsomes from liver hold many membrane-bound enzymes, among them those of drug oxidation.

The subject of series [2] is Chikungunya virus. Kind of series: Antiviral activity against full length Gaussia princeps Gluc-tagged Chikungunya virus IMT infected in HEK293T cells assessed as reduction in virus infection after 24 hrs by Gaussia luciferase reporter gene assay. Format: functional, cell-based. Particulars: HEK-293T. (A reporter such as luciferase makes a cellular process visible.)
Series [3] can be described thus: Selectivity index, ratio of CC50 for HEK293T cells to EC50 for full length Gaussia princeps Gluc-tagged Chikungunya virus IMT. The series is classed as toxicity. Particulars: human, read-out: Ratio CC50/EC50.
The test system of series [4] is Chikungunya virus. As to the kind of experiment: Antiviral activity against wild type Chikungunya virus IMT infected in HEK293T cells assessed as reduction in virus infection after 24 hrs by FITC immunofluorescence-based single cell quantification high content screening assay. The series is classed as functional. As to conditions: HEK-293T.
Series [5] in a line: Cytotoxicity against HEK293T cells assessed as reduction in cell viability after 24 hrs by CellTiter-Glo luminescent assay. Format: cell-based, HEK-293T. As to conditions: human. The essentials: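 HEK 293T cell viability was measured by CellTiter-Glo luminescence after 24 h exposure to serial dilutions. Data were normalized to untreated cells (100%) and reagent background (0%). CC50, the concentration reducing viability by 50%, came from a five-parameter asymmetric fit.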
On the technique in general: In ATP-based viability assays light output follows the ATP content of the culture.

Series [6] deals with Chikungunya virus. As to the kind of experiment: Antiviral activity against full length gluc-tagged Chikungunya virus IMT infected in human BJ cells assessed as reduction in virus infection after 24 hrs by gaussia luciferase reporter gene assay. The series is classed as functional, cell-based.
Series [7] deals with Chikungunya virus. Kind of series: Antiviral activity against full length gluc-tagged Chikungunya virus 2013 Caribbean CNR20235 infected in HEK293T cells assessed as reduction in virus infection after 24 hrs by gaussia luciferase reporter gene assay. The series is classed as functional, cell-based. As to conditions: 2013 Caribbean CNR20235, HEK-293T.
Series [8] is described as follows: Cytotoxicity against human BJ cells assessed as reduction in cell viability after 24 hrs by CellTiter-Glo luminescent assay. The series is classed as cell-based. The essentials:
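BJ human fibroblast viability was measured by CellTiter-Glo luminescence after 24 h exposure to serial dilutions. Data were normalized to untreated cells (100%) and reagent background (0%). CC50 came from a five-parameter asymmetric fit.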

Series [9] has as its system Chikungunya virus. As to the kind of experiment: Antiviral activity against full length gluc-tagged Chikungunya virus 2008 Singapore SGP11 infected in HEK293T cells assessed as reduction in virus infection after 24 hrs by gaussia luciferase reporter gene assay. The series is classed as functional, cell-based. As to conditions: 2008 Singapore SGP11, HEK-293T.

The half-life is the time needed for the level to fall by half in the phase considered. By EC50 is commonly meant the concentration that produces a half-maximal response. As usually defined, the CC50 is the concentration at which the toxic effect on the cells reaches its halfway point.

Molecule `CCCNC(=O)C1CC12CCN(C(=O)c1cc3sc(-c4ccccc4)nc3n1Cc1ccc(OC)cc1)CC2` (configuration not stated) gave a half-life in series [1] of 41.8 min. Also, the EC50 is 7.7 µM with Chikungunya virus [2] and 14.1 µM in the series on Chikungunya virus [4]. In series [3], the selectivity ratio was more than 13. Further, the CC50 at 24 h in series [5] is more than 100 µM.

With `CCCNC(=O)C1CCN(C(=O)c2cc3ccsc3n2Cc2ccc(OC)cc2)CC1`, the half-life in series [1] was 4.08 min. Besides, the values for the EC50 with Chikungunya virus [2] and in the series on Chikungunya virus [4] were 8.86 µM and 6.5 µM, respectively. The selectivity ratio in [3] was found to be 2.6. Moreover, the cytotoxic concentration (CC50) at 24 h in series [5] was 23.4 µM.

On to `[2H]C([2H])(c1ccc(OC)cc1)n1c(C(=O)N2CCC(C(=O)NC([2H])(C([2H])([2H])[2H])C([2H])([2H])[2H])CC2)cc2sc(Br)cc21`, for which, in [1], the half-life came out at 3.8 min. The EC50 in the series on Chikungunya virus [2] was found to be 1.72 µM; with Chikungunya virus [4] it was 2 µM. In series [3], the selectivity ratio is more than 58. Also, the CC50 at 24 h in [5] was more than 100 µM.

Consider `[2H]C([2H])(c1ccc(OC)cc1)n1c(C(=O)N2CCC(C(=O)NCCC)CC2)cc2sc(Br)cc21`, for which the half-life in [1] turned out to be 3.53 min. Moreover, the EC50 is 2.03 µM in the series on Chikungunya virus [2] and 2.06 µM in the series with Chikungunya virus [4]. Further, the selectivity ratio in [3] is more than 49. Besides, the CC50 at 24 h in series [5] was more than 100 µM.

Consider `CCCNC(=O)[C@H]1[C@@H]2CCC[C@H]1CN(C(=O)c1cc3sc(-c4ccccc4)nc3n1Cc1ccc(OC)cc1)C2`, for which, in [1], the half-life turned out to be 35.1 min. In addition, the EC50 in the series on Chikungunya virus [2] was 9.64 µM; in the series on Chikungunya virus [4], 12.5 µM. In addition, the selectivity ratio in series [3] was more than 10. Besides, the cytotoxic concentration (CC50) at 24 h in [5] is more than 100 µM.

In turn, `CCCNC(=O)C1CCN(C(=O)c2cc3occc3n2Cc2ccc(OC)cc2)CC1` showed a half-life in series [1] of 2.74 min. For the same molecule, the figures for the EC50 in the series with Chikungunya virus [2] and in the series on Chikungunya virus [4] were 6 µM and 5.24 µM, respectively. Also, the selectivity ratio in series [3] was 6.2. For the same molecule, the half-maximal cytotoxic concentration (CC50) at 24 h in [5] was 37.2 µM.

Regarding `CCCNC(=O)[C@@H]1C[C@H]2CCC[C@@H](C1)[C@@H]2NC(=O)c1cc2sc(-c3ccccc3)nc2n1Cc1ccc(OC)cc1`, the half-life in [1] turned out to be 27.2 min. For the same molecule, the EC50 in the series on Chikungunya virus [2] is 5.32 µM; with Chikungunya virus [4], more than 25 µM. The selectivity ratio in series [3] was more than 19. For the same molecule, in [5], the CC50 at 24 h was more than 100 µM.

In the case of `CCCNC(=O)C1CCN(C(=O)c2cc3sc(-c4ccccc4)nc3n2Cc2ccc(OC)cc2)CC1`, the half-life in series [1] was 40.8 min. Moreover, the figures for the EC50 in the series with Chikungunya virus [2] and with Chikungunya virus [4] were 3.02 µM and 5.63 µM, respectively. The selectivity ratio in series [3] came to 7.6. Also, the CC50 at 24 h in [5] was determined as 22.9 µM.

In the case of `CCCNC(=O)C1CCN(C(=O)c2cc3sc(Br)nc3n2Cc2ccc(OC)cc2)CC1`, in [1], the half-life worked out at 2.99 min. For the same molecule, the EC50 stood at 1.06 µM in the series with Chikungunya virus [2] and 2.96 µM with Chikungunya virus [4]. For the same molecule, the selectivity ratio in [3] was 35. For the same molecule, in [5], the CC50 at 24 h worked out at 36.7 µM.

`CCCNC(=O)[C@H]1[C@@H]2CCC[C@H]1CN(C(=O)c1cc3sc(Br)cc3n1Cc1ccc(OC)cc1)C2`: the half-life in [1] was found to be 3.62 min. The concentration for a half-maximal effect (EC50) came to 6.98 µM in the series with Chikungunya virus [2] and 14.8 µM in the series on Chikungunya virus [4]. For the same molecule, the selectivity ratio in series [3] was more than 14. In series [5], the CC50 at 24 h was more than 100 µM.

Regarding `NC(=O)c1ncn([C@@H]2O[C@H](CO)[C@@H](O)[C@H]2O)n1` [RIBAVIRIN], the EC50 was found to be 9.71 µM in the series with Chikungunya virus [6], 1.97 µM in the series on Chikungunya virus [7], 16.2 µM in the series with Chikungunya virus [2] and 1.89 µM in the series on Chikungunya virus [9]. Further, the CC50 at 24 h in series [8] and in [5] was more than 100 µM throughout.

Consider `CCCNC(=O)C1CCN(C(=O)c2cc3ccccc3n2Cc2ccc(OC)cc2)CC1`, for which the half-life in series [1] was found to be 2.66 min. The results for the half-maximal effective concentration (EC50) with Chikungunya virus [2] and in the series with Chikungunya virus [4] were 7.86 µM and 8.26 µM, respectively. For the same molecule, the selectivity ratio in [3] is 3.3. The 50% cytotoxic concentration (CC50) at 24 h in series [5] came to 26 µM.

In series [1], `CCCNC(=O)C1CCN(C(=O)c2cc3oc(Br)cc3n2Cc2ccc(OC)cc2)CC1` returned a half-life of 9.5 min. In addition, the EC50 in the series with Chikungunya virus [2] worked out at 1.93 µM; in the series on Chikungunya virus [4] it was 1.86 µM. The selectivity ratio in series [3] came to 11. For the same molecule, the half-maximal cytotoxic concentration (CC50) at 24 h in series [5] was found to be 21.9 µM.

In [1], `COc1ccc(Cn2c(C(=O)N3CCC(C(=O)NC(C)C)CC3)cc3sc(Br)cc32)cc1` registered a half-life of 3.76 min. Further, the 50% effective concentration (EC50) in the series on Chikungunya virus [2] was 1.95 µM; with Chikungunya virus [4], 2.47 µM. In addition, in [3], the selectivity ratio was more than 51. Besides, in [5], the CC50 at 24 h is more than 100 µM.

Consider `CCCNC(=O)C1CCN(C(=O)c2cc3ncsc3n2Cc2ccc(OC)cc2)CC1`, for which the half-life in [1] turned out to be 32.6 min. Besides, the EC50 came out at 9.39 µM in the series with Chikungunya virus [2] and 14 µM with Chikungunya virus [4]. Also, the selectivity ratio in [3] amounted to 4.5. In addition, the 50% cytotoxic concentration (CC50) at 24 h in [5] was found to be 42.7 µM.

On to `[2H]C([2H])([2H])C([2H])(NC(=O)C1CCN(C(=O)c2cc3sc(Br)cc3n2Cc2ccc(OC)cc2)CC1)C([2H])([2H])[2H]`, for which the half-life in series [1] was 5.33 min. In addition, the concentration for a half-maximal effect (EC50) with Chikungunya virus [2] came out at 1.55 µM; with Chikungunya virus [4], 1.63 µM. Also, the selectivity ratio in series [3] is more than 65. The CC50 at 24 h in [5] was more than 100 µM.

Molecule `CCCNC(=O)C1CCN(C(=O)c2cccn2Cc2ccc(OC)cc2)CC1` displayed a half-life in series [1] of 6.71 min. The EC50 with Chikungunya virus [2] worked out at 25.7 µM. The selectivity ratio in series [3] is more than 3.9. For the same molecule, in series [5], the CC50 at 24 h was more than 100 µM.

For `CCCNC(=O)C1CC12CCN(C(=O)c1cc3sc(Br)cc3n1Cc1ccc(OC)cc1)CC2` (configuration not stated), the half-life in series [1] was found to be 5.83 min. Moreover, the EC50 in the series on Chikungunya virus [2] came out at 9.35 µM; in the series with Chikungunya virus [4], 15.7 µM. For the same molecule, the selectivity ratio in series [3] is more than 11. The CC50 at 24 h in series [5] is more than 100 µM.

Regarding `CCCNC(=O)C1CCN(C(=O)c2cc3nc(Br)sc3n2Cc2ccc(OC)cc2)CC1`, in series [1], the half-life was found to be 22.1 min. In addition, the 50% effective concentration (EC50) with Chikungunya virus [2] is 2.22 µM; in the series on Chikungunya virus [4] it was 3.87 µM. The selectivity ratio in series [3] stood at 21. The CC50 at 24 h in [5] was 46.8 µM.

Turning to `CCCNC(=O)C1CC12CCN(C(=O)c1cc3sc(Br)nc3n1Cc1ccc(OC)cc1)CC2` (configuration not stated), the half-life in series [1] was found to be 4.97 min. Besides, the 50% effective concentration (EC50) with Chikungunya virus [2] is 8.21 µM; in the series on Chikungunya virus [4] it was more than 25 µM. Further, the selectivity ratio in series [3] came out at 9.9. Besides, the CC50 at 24 h in series [5] was 81.3 µM.

In series [1], `CCCNC(=O)[C@@H]1C[C@H]2CCC[C@@H](C1)[C@@H]2NC(=O)c1cc2scnc2n1Cc1ccc(OC)cc1` gave a half-life of 44.6 min. The EC50 in the series on Chikungunya virus [2] was 11.4 µM. Moreover, the selectivity ratio in series [3] was more than 2.2. Also, the CC50 at 24 h in series [5] was more than 25 µM.

Consider `CCCNC(=O)C1CCN(C(=O)c2cc3scnc3n2Cc2ccc(OC)cc2)CC1`, for which the half-life in series [1] came out at 27.7 min. Besides, the EC50 with Chikungunya virus [2] stood at 4.56 µM; with Chikungunya virus [4], 4.72 µM. In addition, the selectivity ratio in [3] turned out to be 4.2. Besides, in series [5], the CC50 at 24 h worked out at 19.1 µM.

For the molecule `CCCNC(=O)C1CCN(C(=O)c2cc3[nH]ccc3n2Cc2ccc(OC)cc2)CC1`, the half-life in series [1] was found to be 23.1 min. The concentration giving a half-maximal response (EC50) with Chikungunya virus [2] came to 11.4 µM. For the same molecule, the selectivity ratio in series [3] was more than 8.8. For the same molecule, in series [5], the CC50 at 24 h was more than 100 µM.

Take `CCCNC(=O)C1CCN(C(=O)c2cc3sc(Br)cc3n2Cc2ccc(OC)cc2)CC1`: in [1], the half-life was found to be 2.91 min. The EC50 in the series with Chikungunya virus [2] was 3.1 µM. For the same molecule, the selectivity ratio in series [3] is more than 32. Further, the CC50 at 24 h in series [5] was more than 100 µM.

The values above are taken from ChEMBL document CHEMBL4007509, “Structural Optimizations of Thieno[3,2-b]pyrrole Derivatives for the Development of Metabolically Stable Inhibitors of Chikungunya Virus” (J Med Chem, 2017).
